Laboratory results as given in ChEMBL document CHEMBL1136765, “1,3-dioxolane-based ligands as a novel class of alpha1-adrenoceptor antagonists” (J Med Chem, 2003).

Columns and labels:
[1] = target: Adrenergic receptors; alpha-1 A & B (Homo sapiens) (UniProt P35348+P35368); assay: Selectivity over alpha-1a/alpha-1b; type: protein assay
[2] = target: T1, Alpha-1D adrenergic receptor (Rattus norvegicus) (UniProt P23944); assay: Inhibition of (-)-noradrenaline-induced contraction of rat thoracic aorta (Alpha-1D adrenergic receptor); type: functional, tissue-based
T1 sequence (whole entry): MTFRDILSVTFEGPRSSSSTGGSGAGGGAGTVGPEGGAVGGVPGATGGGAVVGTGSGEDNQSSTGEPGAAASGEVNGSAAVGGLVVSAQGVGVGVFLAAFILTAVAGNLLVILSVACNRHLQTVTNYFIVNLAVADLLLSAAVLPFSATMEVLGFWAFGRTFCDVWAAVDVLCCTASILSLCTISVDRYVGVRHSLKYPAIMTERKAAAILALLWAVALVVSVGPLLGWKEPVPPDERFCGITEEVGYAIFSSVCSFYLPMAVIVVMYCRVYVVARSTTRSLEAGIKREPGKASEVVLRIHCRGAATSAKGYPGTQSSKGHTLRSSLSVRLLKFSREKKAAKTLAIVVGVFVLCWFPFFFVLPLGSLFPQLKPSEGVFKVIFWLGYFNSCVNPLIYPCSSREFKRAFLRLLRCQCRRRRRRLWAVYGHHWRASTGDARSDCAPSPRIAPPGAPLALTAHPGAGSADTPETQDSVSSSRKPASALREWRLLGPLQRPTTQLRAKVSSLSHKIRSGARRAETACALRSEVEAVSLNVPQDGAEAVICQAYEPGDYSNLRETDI
In short: (§1)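 Endothelium-denuded rat thoracic aorta strips (denudation confirmed by no 100 µM acetylcholine relaxation after 1 µM noradrenaline) in Tyrode, 1 g tension, ≥2 h equilibration. Cumulative (-)-noradrenaline curves at 1 h intervals; third as control, antagonist 30 min before fourth.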

[3] = Selectivity given as ratio of pKb value against Alpha-1D receptor to pKb value against Alpha-1B receptor in rat; type: functional
[4] = target: T2, Alpha-1D adrenergic receptor (Homo sapiens, UniProt P25100); assay: Affinity constant towards human recombinant Alpha-1D adrenergic receptor using [3H]prazosin (from CHO cells) as radioligand by radioligand binding assay; type: cell-based
T2 sequence (P25100 whole entry): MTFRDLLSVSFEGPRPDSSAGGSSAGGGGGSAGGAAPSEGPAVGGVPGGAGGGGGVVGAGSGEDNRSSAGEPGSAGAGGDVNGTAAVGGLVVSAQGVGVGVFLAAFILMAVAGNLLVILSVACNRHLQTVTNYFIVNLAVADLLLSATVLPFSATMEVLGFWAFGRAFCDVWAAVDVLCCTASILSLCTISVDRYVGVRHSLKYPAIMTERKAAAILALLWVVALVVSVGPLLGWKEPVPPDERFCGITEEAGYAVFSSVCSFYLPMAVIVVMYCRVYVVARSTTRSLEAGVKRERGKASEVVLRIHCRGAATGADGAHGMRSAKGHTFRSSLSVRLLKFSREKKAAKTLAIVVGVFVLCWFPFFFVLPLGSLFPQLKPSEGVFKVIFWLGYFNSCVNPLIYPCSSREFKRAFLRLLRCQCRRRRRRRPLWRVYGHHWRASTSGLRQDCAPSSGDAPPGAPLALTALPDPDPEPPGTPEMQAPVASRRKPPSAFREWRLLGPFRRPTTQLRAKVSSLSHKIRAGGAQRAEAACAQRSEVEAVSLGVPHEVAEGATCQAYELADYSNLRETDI
In short: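 Membranes of CHO cells stably expressing each cloned human α1 subtype (30 µg protein) incubated with 0.1-0.4 nM [3H]prazosin in 50 mM Tris-HCl pH 7.4, 30 min at 25 °C, with competitor. Nonspecific binding with 10 µM phentolamine. Stopped by ice-cold buffer and filtration on PEI-pretreated filters. IC50 by curve fitting, Ki via Cheng-Prusoff. Mean of two to three experiments in triplicate.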

[5] = target: T3, Alpha-1D adrenergic receptor (Rattus norvegicus, UniProt P23944); assay: Antagonistic activity against (-)-noradrenaline-induced contraction of rat thoracic aorta (Alpha-1D adrenergic receptor); type: functional, tissue-based; conditions: read-out: pA2 (converted); in short: as §1
T3 sequence (P23944 whole entry): T1 sequence (whole entry)

[6] = target: T4, Alpha-1B adrenergic receptor (Rattus norvegicus, UniProt P15823); assay: Antagonistic activity against (-)-phenylephrine-induced contraction of rat spleen (Alpha-1B adrenergic receptor ); type: functional, tissue-based; conditions: read-out: pA2 (converted)
T4 sequence (P15823 whole entry): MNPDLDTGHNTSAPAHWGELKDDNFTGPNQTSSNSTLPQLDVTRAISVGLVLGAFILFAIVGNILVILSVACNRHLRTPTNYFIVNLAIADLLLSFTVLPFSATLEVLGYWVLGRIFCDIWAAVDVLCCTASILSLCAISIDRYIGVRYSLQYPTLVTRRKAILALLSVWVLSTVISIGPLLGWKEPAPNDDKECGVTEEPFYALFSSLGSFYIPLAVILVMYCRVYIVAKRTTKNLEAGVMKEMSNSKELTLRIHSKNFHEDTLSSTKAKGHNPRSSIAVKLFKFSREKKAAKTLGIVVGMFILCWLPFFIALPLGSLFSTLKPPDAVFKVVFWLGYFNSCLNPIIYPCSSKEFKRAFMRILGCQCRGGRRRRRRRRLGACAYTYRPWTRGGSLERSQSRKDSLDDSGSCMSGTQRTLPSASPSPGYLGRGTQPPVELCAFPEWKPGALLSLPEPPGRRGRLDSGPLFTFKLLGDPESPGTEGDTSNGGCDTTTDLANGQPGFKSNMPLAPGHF
In short: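 Rat spleen strips in buffer containing 4 µM propranolol to block β-adrenoceptors, 1 g resting tension, 2 h equilibration. Isometric cumulative phenylephrine curves at 30 min intervals; first discarded, second control.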

[7] = target: T5, Alpha-1A adrenergic receptor (Rattus norvegicus, UniProt P43140); assay: Antagonistic activity against (-)-noradrenaline-induced contraction of rat prostatic vas deferens (alpha1A receptor); type: functional, tissue-based; conditions: read-out: pA2 (converted)
T5 sequence (P43140 whole entry): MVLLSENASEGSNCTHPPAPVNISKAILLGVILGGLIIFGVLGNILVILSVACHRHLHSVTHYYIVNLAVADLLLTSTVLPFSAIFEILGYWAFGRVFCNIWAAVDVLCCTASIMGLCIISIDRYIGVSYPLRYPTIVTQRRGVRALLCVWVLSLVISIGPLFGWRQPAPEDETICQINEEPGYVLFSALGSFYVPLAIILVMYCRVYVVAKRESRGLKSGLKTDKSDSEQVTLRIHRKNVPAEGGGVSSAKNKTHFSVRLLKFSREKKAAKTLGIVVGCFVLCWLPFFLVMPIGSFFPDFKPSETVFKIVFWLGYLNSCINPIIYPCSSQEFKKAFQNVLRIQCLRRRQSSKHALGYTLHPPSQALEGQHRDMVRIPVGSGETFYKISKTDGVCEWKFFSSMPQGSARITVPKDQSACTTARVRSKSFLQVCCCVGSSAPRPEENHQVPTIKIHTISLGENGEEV
In short: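 Rat prostatic vas deferens portion equilibrated 60 min, washed every 15 min, primed twice with 10 µM noradrenaline, re-equilibrated 60 min; control noradrenaline concentration-response curve, then antagonist 30 min before repeat curve.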

SMILES	Selectivity [1]	pKb [2]	Selectivity [3]	Ki [4]	Kb [5]	Kb [6]	Kb [7]
CN(CCOc1ccccc1)CC1COC(c2ccccc2)(c2ccccc2)O1.O=C(O)C(=O)O (stereo not drawn)	0.3	6.06	6	> 1000 nM			
C[N+](C)(CCOc1ccccc1)CC1COC(c2ccccc2)(c2ccccc2)O1.O=C([O-])C(=O)O (stereo not drawn)	0.6	6.19	4	> 1000 nM			
O=C(O)C(=O)O.c1ccc(OCCNCC2COC(c3ccccc3)(c3ccccc3)O2)cc1 (stereo not drawn)	2		324	11.5 nM	4.27 nM		
COc1ccccc1OCCNCC1COC(c2ccccc2)(c2ccccc2)O1.O=C(O)C(=O)O (stereo not drawn)	2		20	9.33 nM	2.24 nM	43.7 nM	29.5 nM
